The list is not random: actives were taken first. Their share in the collection is about 3.6%.
Yeast life ext = compounds extending yeast replicative lifespan, primary screen, S. cerevisiae, OD615. S. cerevisiae growth with nicotinamide; deaD strain in restrictive glucose medium. inhibition of the nicotinamide effect, % at 10 µM. 130,000 tested, 0.68% active;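 active = inhibition above a set limit, placed 3 SD over the median of all compounds, cut at about 26% in these data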;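 also: 0% = nicotinamide-treated wells and 100% = cells grown without nicotinamide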
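Test system: DeaD-strain S. cerevisiae / Buffer or medium: restrictive glucose medium / Also added: nicotinamide 1.5 mM / Doses: one concentration, 10 µM, DMSO 0.25% / Schedule: 48 h at 30 °C / Signal: OD615 measurement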
Measles CPE = compounds protecting cells from measles virus cytopathic effect, primary screen, measles RdRp inhibitor project, single point, MLSMR library, absorbance | Measles virus-infected cells, CPE protection | protection (pct of control), % at 4 µM | 140,000 tested, 1.5% active | AID 841, 2007; in the data active = protection mostly above about 24%, no sharp cut-off; inactive = mostly below about 26%
Phagocyt inh = inhibitors of macrophage phagocytosis, primary screen, imaging, J774A.1 cells, IgG beads; J774A.1 macrophage IgG-bead phagocytosis; inhibition, % at 5 µM; 110,000 tested, 0.07% active;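 active = inhibition above the mean of the plate negative controls plus 5 SD, cut at about 13% in these data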;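 also: phagocytic index as fraction of beads internalized from green versus red external bead signal; plate controls were DMSO negative control for no effect and cytochalasin-D positive control for full effect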
BB579 growth dn = growth inhibitors of yeast BB579 in restrictive medium, primary screen, yeast lifespan-shortening project, S. cerevisiae. OD615, 48 h. inhibition, % at 10 µM. 140,000 tested, 0.51% active. AID 804, 2007;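 active = inhibition above a set limit, 3 SD over the mean compound inhibition, cut at about 44% in these data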
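Assay system – yeast BB579 (DeaD) · Dosing – single compound dose of 10 µM, 0.25% DMSO final · Detection – OD615 turbidity measurement · Buffer or medium – CSMM-D restrictive synthetic medium containing dextrose (glucose) · Benchmarks – positive control amphotericin B 10 µg/mL · Incubation – 48 h exposure, 30 °C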
RAM inhibit = inhibitors of the yeast RAM network, primary screen, dse1pr::URA3 reporter, 5-FOA selection; inhibition, % at 50 µM; S. cerevisiae dse1pr::URA3 reporter, 5-FOA growth OD615, 2 d; analog-sensitive cbk1-as2 kinase mutant strain; 190,000 tested, 1.8% active; AID 868, 2007;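 active = inhibition above a set limit, 3 SD over mean compound inhibition, cut at about 8.4% in these data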;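 also: 0% = DMSO-only wells with no growth and 100% = 10 µM 1-NA-PP1 full growth; inhibition rescues growth on 5-FOA so higher OD means more RAM inhibition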
RAM 5-FOA = 5-FOA growth of efflux-deficient control yeast, dose response, counter-screen for RAM network inhibitor project, S. cerevisiae, OD615; shares compounds with RAM inhibit; 1,200 tested, under 10 active; S. cerevisiae efflux-deficient reporter strain, 5-FOA growth OD615, 2 days; max inhibition, %; call rule not given here;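 also: plate controls were vehicle for no effect and reference inhibitor for full effect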
Active calls of the source: *; · = not tested or not shown.

SMILES	Yeast life ext	Measles CPE	Phagocyt inh	BB579 growth dn	RAM inhibit	RAM 5-FOA
CC(=O)/C(=N/Nc1cccc(Cl)c1)Sc1nnc(C(O)c2ccccc2)n1-c1ccccc1 (stereo not given)	1.5	1.3	-9.5	3.6	2.9	·
CC(C)CNC(=O)COc1cccc(C(=O)NCc2ccccc2)c1	4.2	3.9	-11.2	-31.1	0.0	·
Cn1c(=O)c(C(=O)c2ccccc2)nc2ccccc21	9.0	20.8	-1.0	17.4	2.5	·
C=CCN(CC=C)S(=O)(=O)c1ccc(NC(=S)NC(=O)c2ccco2)cc1	26.0	12.2	-1.6	-63.9	3.5	·
Cc1ccc(NC2=Nc3ccccc3N3C2=Nc2c(c(C)nn2-c2ccccc2)C3c2ccc(O)c(O)c2)cc1 (stereo not given)	-11.6	3.6	·	-34.4	11.4*	9.9
CCC(Oc1ccc2c(=O)c(-c3ccccc3OC)coc2c1)C(=O)OCc1ccccc1 (stereo not given)	3.6	3.7	-5.7	-28.6	22.2*	2.4
CCOC(=O)c1c(NC(=O)CSc2nnc(-c3ccco3)o2)sc(C)c1C	-7.8	3.2	·	-22.2	11.5*	3.9
O=C(CN(Cc1cccs1)C(=O)CSc1nnc(COc2ccccc2)o1)NC1CCCC1	9.7	7.1	-1.2	-68.5	16.7*	1.5
CCOc1cc(C=O)cc(Br)c1OCC(N)=O	·	·	·	·	1.4	·
Cc1ccc(Cl)cc1N1CCN(C(=S)NCCc2ccccc2)CC1	·	·	·	·	13.0*	2.8
CCN(CC(O)CON=C1c2ccccc2-c2ccccc21)S(=O)(=O)c1ccc(C)cc1 (stereo not given)	11.1	9.7	0.1	-36.2	15.2*	7.9
C=CCN(CC=C)S(=O)(=O)c1ccc(NC(=S)NC(=O)Cc2ccc(OC)cc2)cc1	-8.3	4.8	·	-43.6	18.9*	4.5
C/C(=N/OC(=O)c1ccc(F)cc1)c1ccc(C)cc1	-9.5	8.6	·	2.2	1.5	·
CCN1C(=O)C(CC(=O)Nc2ccc(OC)cc2)N(CCCN2CCN(c3ccc(OC)cc3)CC2)C1=S (stereo not given)	·	·	·	·	1.9	·
CCOC(=O)c1c(NC(=O)CSc2ncnc3ccccc23)sc(C(C)=O)c1C	-4.9	3.6	4.4	-12.9	3.4	·
Cc1cc(=O)[nH]c(SCC(=O)Nc2nc(-c3ccccc3)cs2)n1	-1.8	4.4	-1.3	-11.8	-0.6	·
O=C(CSCc1ccccc1)Nc1cccc(C(=O)Nc2ccccc2C(=O)O)c1	-20.6	7.0	·	8.3	13.4*	1.9
COc1ccc(Cc2nc(-c3ccc(-n4cccc4)cc3)no2)cc1OC	-1.8	13.4	1.2	-8.4	12.0*	4.6
N#CC(c1ccc(F)cc1)c1ccc(C(=O)c2ccccc2)cc1 (stereo not given)	-6.8	3.7	-0.3	-15.2	16.5*	3.6
CN(c1ccccc1)S(=O)(=O)c1cccc(C(=O)OCC(=O)NCc2ccco2)c1	·	·	·	·	0.1	·
COc1ccc(CNc2nc(NCc3ccc(OC)cc3)n(C(C)=O)n2)cc1	-2.3	32.7	-2.1	-13.1	4.9	·
COc1cc(/C=C/c2cc(C(=O)O)c3ccccc3n2)cc(OC)c1O	·	·	·	·	12.0*	4.8
Cn1c(=O)[nH]c(=O)c2c1nc(N1CCOCC1)n2CCc1ccccc1	·	·	·	·	1.0	·
Cc1ccc(/C=C/C(=O)OCC(=O)Nc2ccccc2Sc2ccccc2)cc1	9.8	5.5	-0.7	-28.5	19.4*	6.5
CCNc1ccc2noc3c2c1C(=O)c1ccccc1-3	·	9.9	·	-11.6	19.9*	8.7
SMILES	Yeast life ext	Measles CPE	Phagocyt inh	BB579 growth dn	RAM inhibit	RAM 5-FOA
COC(=O)C1CCN(C(=O)Nc2ccccc2)CC1	·	·	·	·	0.7	·
CCNc1ccc(C(=O)OC(C(=O)NC(N)=O)C(C)C)cc1[N+](=O)[O-] (stereo not given)	·	·	·	·	0.4	·
O=[N+]([O-])c1c(NCCO)cc(N2CCC3(CC2)OCCO3)c2nonc12	-3.5	9.0	-0.2	-15.5	2.1	·
COc1ccc(OC)c(NC(=O)COC(=O)Cc2ccc(-c3ccccc3)cc2)c1	2.7	10.3	-10.0	-45.8	13.6*	2.8
Cc1ccc(/C=N/NC(=O)CCCOc2ccc(Cl)cc2Cl)cc1	4.5	1.7	-8.4	-39.0	12.3*	1.0
Cc1cccc(NC2=Nc3ccccc3N3C2=Nc2c(c(C)nn2-c2ccccc2)C3c2ccc(O)c(O)c2)c1 (stereo not given)	-8.0	7.7	·	7.2	11.6*	9.2
Cc1ccc(S(=O)(=O)N(CC(=O)Nc2ccccc2C(=O)O)c2cccc(Cl)c2C)cc1	24.4	14.0	0.1	-45.9	14.2*	3.5
